The values that follow come from article PMC7686114 (Bioorganic chemistry, 2020).

SMILES strings stand for the structures. Entries after “also recorded” stand apart in the source; their conditions may differ. Read-outs that look alike come from different tables or passages of the source.

For orientation: IC50 means the midpoint of a concentration-inhibition curve.

In one assay the target is PDE3B (Homo sapiens, UniProt Q13370). As to the kind of experiment: PDE isoform selectivity, IMAP FP assay. Type of assay: biochemical. The procedure, abridged: (§1)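 Recombinant PDE enzymes were used at concentrations set empirically to give EC80 activity, in 10 mM Tris-HCl pH 7.4, 10 mM MgCl2, 0.1 mg/mL BSA. Test compound was preincubated with enzyme for 60 min at 30°C. TAMRA-cGMP (ex530/em590) or FAM-cAMP (ex485/em530), 50 nmol/L final, was then added for 30 min at 30°C. IMAP binding reagent followed for 10 min at 30°C, and fluorescence polarization was read.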

The test system of assay [1] is intracellular cGMP levels in HEK293 cells. As to the kind of experiment: Luciferase cGMP biosensor assay. Type of assay: cell-based, human. As to conditions: for relative potency/efficacy in increasing intracellular cGMP levels: comparison among tadalafil, celecoxib, 11 and 19; for intracellular cGMP levels (luminescence), concentration dependence: pretreated with sodium nitroprusside. The method in brief: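 HEK293 cells stably expressing a GloSensor cGMP-40F construct (human PDE5A GAF-A fused to firefly luciferase) were G418-selected. Cells were seeded at 6×10⁴/well and attached overnight in DMEM + 10% FBS at 37°C, 5% CO2. They were preincubated at room temperature in CO2-independent medium with 10% FBS and 5 mmol/L luciferin. 50 μM sodium nitroprusside was added together with test compound, and luminescence was read every minute for 1 h.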

The target of a further assay is PDE2A (Homo sapiens, UniProt O00408). As to the kind of experiment: PDE isoform selectivity, IMAP FP assay. Type of assay: biochemical.
The target in the next assay is PDE11A (Homo sapiens, UniProt Q9HCR9). The assay can be described thus: PDE isoform selectivity, IMAP FP assay. It counts as biochemical. The method in brief: as §1
In another assay the target is PDE1A (Homo sapiens, UniProt P54750). As to the kind of experiment: PDE isoform selectivity, IMAP FP assay. It counts as biochemical. The procedure, abridged: as §1
Another assay has as its target PDE8A (Homo sapiens, UniProt O60658). The assay can be described thus: PDE isoform selectivity, IMAP FP assay. Type of assay: biochemical. As to conditions: read-out: % inhibition at 50 μM, PDE8A (cAMP). The procedure, abridged: as §1
A further assay deals with PDE7A (Homo sapiens, UniProt Q13946). The assay can be described thus: PDE isoform selectivity, IMAP FP assay. It counts as biochemical. The settings on record: read-out: % inhibition at 50 μM, PDE7A (cAMP). The method in brief:
as §1

The target in the next assay is PDE3A (Homo sapiens, UniProt Q14432). As to the kind of experiment: PDE isoform selectivity, IMAP FP assay. Type of assay: biochemical. The method in brief:
as §1

The next assay concerns the target PDE6C (Homo sapiens, UniProt P51160). The assay can be described thus: PDE isoform selectivity, IMAP FP assay. Type of assay: biochemical. The settings on record: read-out: % inhibition at 50 μM, PDE6C (cGMP). The method in brief:
as §1

For a further assay, the target named is PDE9A (Homo sapiens, UniProt O76083). As to the kind of experiment: PDE isoform selectivity, IMAP FP assay. Type of assay: biochemical. As to conditions: read-out: % inhibition at 50 μM, PDE9A (cGMP). The procedure, abridged: as §1
In the next assay the target is PDE10A (Homo sapiens, UniProt Q9Y233). The assay can be described thus: PDE isoform selectivity, IMAP FP assay. It counts as biochemical. The method in brief: as §1
The target in another assay is PDE4B2 (Homo sapiens, UniProt Q07343). As to the kind of experiment: PDE isoform selectivity, IMAP FP assay. As to conditions: read-out: % inhibition at 50 μM, PDE4B2 (cAMP). It counts as biochemical. The procedure, abridged: as §1
In another assay the target is human recombinant PDE5 (Homo sapiens, UniProt O76074). The assay can be described thus: PDE5 inhibition, IMAP fluorescence polarization assay. Type of assay: biochemical. The settings on record: for fold reduction in PDE5 inhibitory potency compared to compound 7: vs compound 7 (4-COOH, 4-chlorophenyl). Background: In fluorescence polarisation assays a small probe gives low polarisation when free and higher when bound to something large.

Assay [2] concerns all other PDE isozymes, including PDE6 and PDE11. As to the kind of experiment: PDE isozyme selectivity panel. It counts as biochemical, human. As to conditions: concentrations up to 50 μM.
The target in the next assay is T1, COX-2 (Ovis aries, UniProt P79208).
T1 sequence (P79208 17-603): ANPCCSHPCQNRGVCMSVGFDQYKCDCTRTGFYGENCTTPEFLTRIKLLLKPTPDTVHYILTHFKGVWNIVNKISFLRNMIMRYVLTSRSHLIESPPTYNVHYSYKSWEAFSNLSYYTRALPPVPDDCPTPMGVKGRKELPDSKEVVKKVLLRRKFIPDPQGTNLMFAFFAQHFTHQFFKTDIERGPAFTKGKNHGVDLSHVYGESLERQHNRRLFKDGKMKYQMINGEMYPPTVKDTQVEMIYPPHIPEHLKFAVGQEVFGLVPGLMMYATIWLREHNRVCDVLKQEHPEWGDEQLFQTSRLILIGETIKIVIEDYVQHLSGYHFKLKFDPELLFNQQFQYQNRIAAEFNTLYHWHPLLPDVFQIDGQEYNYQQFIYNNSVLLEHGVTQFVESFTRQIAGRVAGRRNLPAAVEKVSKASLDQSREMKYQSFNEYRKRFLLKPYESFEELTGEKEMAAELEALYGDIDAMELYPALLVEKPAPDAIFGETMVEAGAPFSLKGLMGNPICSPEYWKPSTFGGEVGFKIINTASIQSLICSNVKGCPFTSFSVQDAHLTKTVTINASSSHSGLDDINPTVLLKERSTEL
The assay can be described thus: COX-2 colorimetric assay. Type of assay: biochemical, ovine. The procedure, abridged:
(§2)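 Ovine COX-1 or COX-2 was diluted with hemin in 0.1 M Tris-HCl, pH 8. Test compound or vehicle was preincubated with enzyme for 5 min at 25°C. Colorimetric substrate was added, then arachidonic acid, and the reaction ran 5 min more at 25°C. Activity was read as substrate absorbance at 590 nm.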

A further assay concerns the target T2, COX-1 (Ovis aries, UniProt P05979).
T2 sequence (P05979 25-600): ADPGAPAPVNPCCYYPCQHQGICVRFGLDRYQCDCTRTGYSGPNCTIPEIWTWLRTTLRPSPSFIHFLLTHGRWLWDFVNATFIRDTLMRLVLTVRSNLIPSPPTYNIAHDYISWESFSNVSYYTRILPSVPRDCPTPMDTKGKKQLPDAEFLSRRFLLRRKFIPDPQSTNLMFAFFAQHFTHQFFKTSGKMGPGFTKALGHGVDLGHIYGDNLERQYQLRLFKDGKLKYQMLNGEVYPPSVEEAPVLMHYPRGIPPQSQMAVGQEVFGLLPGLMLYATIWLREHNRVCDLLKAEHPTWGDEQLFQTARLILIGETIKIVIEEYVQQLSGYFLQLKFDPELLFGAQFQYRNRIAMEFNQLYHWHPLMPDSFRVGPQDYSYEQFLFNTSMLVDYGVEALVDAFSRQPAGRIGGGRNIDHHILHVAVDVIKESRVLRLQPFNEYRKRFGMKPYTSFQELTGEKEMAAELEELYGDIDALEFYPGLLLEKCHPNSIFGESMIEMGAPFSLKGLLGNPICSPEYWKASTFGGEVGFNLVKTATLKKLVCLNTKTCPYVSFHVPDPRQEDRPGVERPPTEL
As to the kind of experiment: COX-1 colorimetric assay. As to conditions: screening concentration 100 μM. It counts as biochemical, ovine. The method in brief: as §2

The mark [3] stands for this setting: read-out: PDE5 % inh at 50 (μM).

PDE2A, sequence (O00408 whole entry, canonical isoform): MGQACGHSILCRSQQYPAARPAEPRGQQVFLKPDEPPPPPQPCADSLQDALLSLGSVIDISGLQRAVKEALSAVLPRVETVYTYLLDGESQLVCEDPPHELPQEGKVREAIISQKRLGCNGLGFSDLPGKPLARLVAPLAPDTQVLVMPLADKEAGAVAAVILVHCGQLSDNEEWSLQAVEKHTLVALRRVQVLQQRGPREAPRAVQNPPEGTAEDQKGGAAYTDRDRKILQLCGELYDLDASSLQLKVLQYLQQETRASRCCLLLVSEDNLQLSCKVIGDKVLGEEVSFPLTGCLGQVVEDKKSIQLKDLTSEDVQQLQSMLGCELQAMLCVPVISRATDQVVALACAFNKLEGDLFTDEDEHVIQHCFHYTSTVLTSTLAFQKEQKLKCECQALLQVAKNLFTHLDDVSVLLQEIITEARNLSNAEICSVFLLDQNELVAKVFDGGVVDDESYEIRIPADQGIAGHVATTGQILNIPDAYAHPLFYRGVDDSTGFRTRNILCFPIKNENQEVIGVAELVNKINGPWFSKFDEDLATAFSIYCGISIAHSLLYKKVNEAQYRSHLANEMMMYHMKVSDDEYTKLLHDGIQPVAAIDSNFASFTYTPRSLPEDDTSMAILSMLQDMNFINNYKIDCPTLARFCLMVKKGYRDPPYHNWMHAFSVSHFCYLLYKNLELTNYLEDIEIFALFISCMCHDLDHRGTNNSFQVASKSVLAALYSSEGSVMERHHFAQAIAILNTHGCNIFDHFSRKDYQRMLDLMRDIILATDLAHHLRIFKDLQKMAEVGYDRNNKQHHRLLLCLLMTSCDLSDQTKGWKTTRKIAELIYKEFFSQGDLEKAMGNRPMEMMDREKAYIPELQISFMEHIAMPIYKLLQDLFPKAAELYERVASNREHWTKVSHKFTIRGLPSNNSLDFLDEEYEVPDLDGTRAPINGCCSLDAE
PDE3A, sequence (Q14432 whole entry, canonical isoform): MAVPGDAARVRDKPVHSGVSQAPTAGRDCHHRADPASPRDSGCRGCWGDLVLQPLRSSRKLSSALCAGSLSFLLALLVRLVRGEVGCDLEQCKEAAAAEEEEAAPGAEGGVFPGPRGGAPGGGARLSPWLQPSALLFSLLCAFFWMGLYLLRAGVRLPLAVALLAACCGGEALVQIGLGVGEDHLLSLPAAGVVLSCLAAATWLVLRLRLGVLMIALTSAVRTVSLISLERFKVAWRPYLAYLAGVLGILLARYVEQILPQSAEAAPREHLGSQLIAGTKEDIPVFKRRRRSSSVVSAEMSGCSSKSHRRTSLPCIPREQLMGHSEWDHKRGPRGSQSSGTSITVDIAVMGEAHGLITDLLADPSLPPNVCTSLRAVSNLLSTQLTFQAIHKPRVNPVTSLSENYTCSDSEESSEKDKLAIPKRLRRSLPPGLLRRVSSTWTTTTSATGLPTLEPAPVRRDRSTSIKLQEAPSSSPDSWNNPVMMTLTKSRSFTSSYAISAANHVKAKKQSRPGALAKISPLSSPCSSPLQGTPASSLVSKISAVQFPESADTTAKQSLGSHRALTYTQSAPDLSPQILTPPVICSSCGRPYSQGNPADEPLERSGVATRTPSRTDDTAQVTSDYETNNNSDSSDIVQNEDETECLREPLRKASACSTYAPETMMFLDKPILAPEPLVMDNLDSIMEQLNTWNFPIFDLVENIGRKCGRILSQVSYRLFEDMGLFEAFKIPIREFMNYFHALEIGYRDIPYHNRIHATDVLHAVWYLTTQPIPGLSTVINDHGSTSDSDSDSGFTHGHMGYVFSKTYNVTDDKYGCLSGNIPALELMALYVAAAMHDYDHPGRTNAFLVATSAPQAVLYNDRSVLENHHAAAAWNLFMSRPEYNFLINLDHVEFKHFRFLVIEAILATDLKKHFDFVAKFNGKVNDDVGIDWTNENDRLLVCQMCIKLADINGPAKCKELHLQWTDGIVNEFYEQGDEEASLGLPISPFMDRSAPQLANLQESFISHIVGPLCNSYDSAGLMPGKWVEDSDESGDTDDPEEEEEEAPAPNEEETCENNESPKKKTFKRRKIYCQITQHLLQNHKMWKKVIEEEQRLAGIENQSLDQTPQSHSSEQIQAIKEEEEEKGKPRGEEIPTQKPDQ
PDE3B, sequence (Q13370 whole entry, canonical isoform): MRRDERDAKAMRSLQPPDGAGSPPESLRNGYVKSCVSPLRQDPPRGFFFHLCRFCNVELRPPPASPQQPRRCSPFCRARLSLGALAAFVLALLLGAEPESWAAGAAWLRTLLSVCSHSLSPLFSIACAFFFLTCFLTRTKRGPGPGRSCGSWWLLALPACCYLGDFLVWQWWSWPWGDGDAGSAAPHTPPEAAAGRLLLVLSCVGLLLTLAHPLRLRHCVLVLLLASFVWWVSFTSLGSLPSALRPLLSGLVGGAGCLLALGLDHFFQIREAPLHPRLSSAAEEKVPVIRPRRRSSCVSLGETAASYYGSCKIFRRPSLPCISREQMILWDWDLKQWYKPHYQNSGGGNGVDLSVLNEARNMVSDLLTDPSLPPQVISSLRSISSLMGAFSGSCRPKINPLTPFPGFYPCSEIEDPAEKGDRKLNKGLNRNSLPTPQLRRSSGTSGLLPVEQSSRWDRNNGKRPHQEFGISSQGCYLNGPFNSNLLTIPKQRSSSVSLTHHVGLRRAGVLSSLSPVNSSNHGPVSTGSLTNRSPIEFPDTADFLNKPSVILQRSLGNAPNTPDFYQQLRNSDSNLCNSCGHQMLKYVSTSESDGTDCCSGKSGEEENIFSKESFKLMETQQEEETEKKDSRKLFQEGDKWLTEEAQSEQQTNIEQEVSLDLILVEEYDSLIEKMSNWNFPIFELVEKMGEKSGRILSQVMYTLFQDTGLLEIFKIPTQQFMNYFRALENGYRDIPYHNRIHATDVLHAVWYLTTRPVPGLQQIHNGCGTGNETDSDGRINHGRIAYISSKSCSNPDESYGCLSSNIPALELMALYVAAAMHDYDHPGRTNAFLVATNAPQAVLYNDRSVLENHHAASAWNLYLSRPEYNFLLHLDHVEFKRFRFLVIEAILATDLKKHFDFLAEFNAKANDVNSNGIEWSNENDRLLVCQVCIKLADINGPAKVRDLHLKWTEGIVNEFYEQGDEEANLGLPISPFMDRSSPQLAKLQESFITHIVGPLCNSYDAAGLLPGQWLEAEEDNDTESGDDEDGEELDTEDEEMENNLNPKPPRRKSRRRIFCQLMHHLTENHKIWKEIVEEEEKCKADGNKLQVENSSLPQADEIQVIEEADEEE
PDE10A, sequence (Q9Y233 whole entry, canonical isoform): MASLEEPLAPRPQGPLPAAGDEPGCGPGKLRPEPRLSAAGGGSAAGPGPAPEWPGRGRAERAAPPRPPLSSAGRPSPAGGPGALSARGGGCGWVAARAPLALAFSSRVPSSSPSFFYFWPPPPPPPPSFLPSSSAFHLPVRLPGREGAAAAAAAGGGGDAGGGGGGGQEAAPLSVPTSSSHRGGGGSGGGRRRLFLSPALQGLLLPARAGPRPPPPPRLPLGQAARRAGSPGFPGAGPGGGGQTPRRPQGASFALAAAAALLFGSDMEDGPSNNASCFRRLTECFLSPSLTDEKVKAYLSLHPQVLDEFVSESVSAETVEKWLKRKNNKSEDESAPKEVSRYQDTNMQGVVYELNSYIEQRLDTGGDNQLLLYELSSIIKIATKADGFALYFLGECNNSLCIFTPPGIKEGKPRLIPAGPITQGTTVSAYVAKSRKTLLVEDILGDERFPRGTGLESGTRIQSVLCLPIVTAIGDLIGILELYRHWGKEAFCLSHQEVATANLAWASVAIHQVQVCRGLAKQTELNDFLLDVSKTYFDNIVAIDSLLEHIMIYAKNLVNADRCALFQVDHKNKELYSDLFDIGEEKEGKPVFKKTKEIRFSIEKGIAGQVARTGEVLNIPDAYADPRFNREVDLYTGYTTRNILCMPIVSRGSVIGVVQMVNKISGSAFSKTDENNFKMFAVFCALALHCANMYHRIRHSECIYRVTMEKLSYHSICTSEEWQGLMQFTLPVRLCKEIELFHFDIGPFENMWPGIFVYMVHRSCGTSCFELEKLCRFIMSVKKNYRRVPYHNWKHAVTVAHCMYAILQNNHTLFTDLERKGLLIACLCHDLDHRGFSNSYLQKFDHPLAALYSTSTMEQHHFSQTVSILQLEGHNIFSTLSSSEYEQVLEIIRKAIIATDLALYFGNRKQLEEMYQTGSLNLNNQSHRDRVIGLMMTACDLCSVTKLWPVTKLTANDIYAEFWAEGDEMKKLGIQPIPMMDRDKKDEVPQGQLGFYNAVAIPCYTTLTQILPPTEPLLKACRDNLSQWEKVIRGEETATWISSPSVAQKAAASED
PDE1A, sequence (P54750 whole entry, canonical isoform): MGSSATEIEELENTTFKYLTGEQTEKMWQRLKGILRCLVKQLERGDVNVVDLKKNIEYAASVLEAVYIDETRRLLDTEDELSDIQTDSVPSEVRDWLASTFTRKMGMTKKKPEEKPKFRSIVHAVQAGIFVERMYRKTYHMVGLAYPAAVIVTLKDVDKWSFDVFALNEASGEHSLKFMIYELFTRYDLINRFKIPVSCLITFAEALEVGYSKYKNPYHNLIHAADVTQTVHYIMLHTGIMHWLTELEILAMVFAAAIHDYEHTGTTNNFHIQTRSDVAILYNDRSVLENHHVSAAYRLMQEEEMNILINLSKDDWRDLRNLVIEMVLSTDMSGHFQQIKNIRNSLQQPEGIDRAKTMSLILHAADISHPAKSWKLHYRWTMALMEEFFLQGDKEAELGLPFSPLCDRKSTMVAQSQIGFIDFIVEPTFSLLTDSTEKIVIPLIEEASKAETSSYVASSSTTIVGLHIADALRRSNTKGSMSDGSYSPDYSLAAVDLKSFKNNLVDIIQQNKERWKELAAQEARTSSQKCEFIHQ

Take `CC(C)(C)C1=NN(c2ccc(C(=O)O)cc2)C(c2ccc(Cl)cc2Cl)C1` (centres unmarked) [Compound 11, 4-(3-(tert-Butyl)-5-(2,4-dichlorophenyl)-4,5-dihydro-1H-pyrazol-1-yl) benzoic acid]: the inhibition at 50 µM at PDE3B (read-out: % inhibition at 50 μM, PDE3B (cAMP)) amounted to 6.7%; at PDE3B (read-out: % inhibition at 50 μM, PDE3B (cGMP)), 15.7%; at PDE2A (read-out: % inhibition at 50 μM, PDE2A (cAMP)), 5.6%; at PDE2A (read-out: % inhibition at 50 μM, PDE2A (cGMP)), 19.9%; on PDE11A (read-out: % inhibition at 50 μM, PDE11A (cAMP)), 0.9%; at PDE11A (read-out: % inhibition at 50 μM, PDE11A (cGMP)), 5.9%. The inhibition at 50 µM at PDE1A (read-out: % inhibition at 50 μM, PDE1A (cAMP)) came to 2.6%; at PDE1A (read-out: % inhibition at 50 μM, PDE1A (cGMP)), 22%; on PDE8A, 4%; on PDE7A, 9.1%; at PDE3A (read-out: % inhibition at 50 μM, PDE3A (cAMP)) it was 12.4%; at PDE3A (read-out: % inhibition at 50 μM, PDE3A (cGMP)), 36.2%. Also, the inhibition at 50 µM came to 16.2% at PDE6C; 10.7% on PDE9A; 3.6% at PDE10A (read-out: % inhibition at 50 μM, PDE10A (cAMP)); 4.5% at PDE10A (read-out: % inhibition at 50 μM, PDE10A (cGMP)); 1.6% on PDE4B2; 97% at human recombinant PDE5 (read-out: % inhibition at 50 μM, PDE5A (cGMP)). Moreover, the inhibition at 50 µM at human recombinant PDE5 (setting [3]) was 97%. The “relative potency/efficacy in increasing intracellular cGMP levels” value in [1] is listed as “substantially higher efficacy; also recorded: higher cellular potency”. For the same compound, the “intracellular cGMP levels (luminescence), concentration dependence” value in assay [1] is listed as “concentration-dependent increase”. The IC50 at human recombinant PDE5 is 2.7 µM. Also, the “effect on activity of all other PDE isozymes” value in assay [2] was “without significantly affecting the activity”.

For the compound `CCOc1ccc(C2CC(C(C)(C)C)=NN2c2ccc(C(=O)O)cc2)cc1` (centres unmarked) [Compound 19, 4-(3-(tert-Butyl)-5-(4-ethoxyphenyl)-4,5-dihydro-1H-pyrazol-1-yl)benzoic acid], in assay [1], the “relative potency/efficacy in increasing intracellular cGMP levels” value is “substantially higher efficacy” and the “intracellular cGMP levels (luminescence), concentration dependence” value is listed as “concentration-dependent increase”. For the same compound, the inhibition at 50 µM on human recombinant PDE5 (setting [3]) is 95.3%.

As for `Cc1ccc(C2CC(C(C)(C)C)=NN2c2ccc(C(=O)O)cc2)cc1` (centres unmarked) [Compound 22, 4-(3-tert-Butyl-5-p-tolyl-4,5-dihydro-1H-pyrazol-1-yl)benzoic acid], the “COX2 inhibition at 100 μM” value on COX-2 (screening concentration 100 μM) is recorded as “no COX inhibition”. Besides, the “COX1 inhibition at 100 μM” value on COX-1 is on record as “no COX inhibition”. Also, the “fold improvement in PDE5 inhibitory activity compared to celecoxib” value at human recombinant PDE5 (ratio of IC50 vs celecoxib) is given as 4 fold. Also, the inhibition at 50 µM at human recombinant PDE5 (setting [3]) is 93%.

As to `CC(C)(C)C1=NN(c2ccc(S(=O)(=O)O)cc2)C(c2ccc(F)cc2)C1` (centres unmarked) [Compound 31, 4-(3-tert-Butyl-5-(4-fluorophenyl)-4,5-dihydro-1H-pyrazol-1-yl) benzenesulfonic acid], the IC50 was 80 µM on COX-2 and 9.3 µM on human recombinant PDE5. For the same compound, at human recombinant PDE5 (setting [3]), the inhibition at 50 µM is 80%.

Turning to `CC(C)(C)C1=NN(c2ccc(S(=O)(=O)O)cc2)C(c2ccc(Cl)cc2)C1` (centres unmarked) [Compound 32, 4-(3-tert-Butyl-5-(4-chlorophenyl)-4,5-dihydro-1H-pyrazol-1-yl)benzenesulfonic acid], the midpoint of inhibition at COX-2, the IC50, lay at 85 µM. At human recombinant PDE5, the IC50 turned out to be 8.7 µM and the “fold reduction in PDE5 inhibitory potency compared to compound 7” value is given as “about 2 fold”. Besides, the inhibition at 50 µM on human recombinant PDE5 (setting [3]) stood at 85%.

`CC(C)(C)C1=NN(c2ccc(S(N)(=O)=O)cc2)C(c2ccc(Cl)cc2)C1` (centres unmarked) [Compound 33, 4-(3-tert-Butyl-5-(4-chlorophenyl)-4,5-dihydro-1H-pyrazol-1-yl)benzenesulfonamide]: 34 µM corresponded to half-maximal inhibition on COX-2 (IC50). At human recombinant PDE5, the IC50 was found to be 48.7 µM and the “fold reduction in PDE5 inhibitory potency compared to compound 7” value is reported as “about 15 fold”. Also, the inhibition at 50 µM on human recombinant PDE5 (setting [3]) was 57.5%.
